This note sets out measurements from ChEMBL document CHEMBL4513216, “Probing the Open Global Health Chemical Diversity Library for Multistage-Active Starting Points for Next-Generation Antimalarials” (ACS Infect Dis, 2020).

The data set is described as follows: Toxicity liver stage against HepG2, at 10uM. More on the design: test concentration 10 uM, cell line HepG2-A16-CD81EGFP. The following applies: human, HepG2-A16-CD81EGFP cells; read-out: INHIBITION
The format is cell-based. The gist of the method:
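Uninfected HepG2-A16-CD81EGFP cells, 3 × 10^3 per well, 1536-well, plated on prespotted compound at 10 μM final, parasite-free screening media added to match infected plates; puromycin 10 μM positive, DMSO 0.5% negative; run in parallel with 48 h PbLuc assay at 37 °C, 5% CO2; viability by CellTiter-Glo luminescence, normalized to controls.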
`COc1cccc2c3c(c(=O)[nH]c12)CCC(C)(C)O3`: the cytotoxicity at 10 µM was -1.43%.
The result for `O=C(NCC(O)c1ccccc1)Nc1cccs1` (configuration not stated) reads 8.25%; that for `O=c1ncn(-c2ccc(F)cc2)c2ncccc12`, 0.946%; that for `Cc1nc2ccccc2c(=O)n1Cc1nnnn1C1CC1`, -13.8%.
The value for `CC(C)CNC[C@H]1COCc2nc3cccnc3n21` was -4.48%; that for `CC(C)N1CCN2C(=O)N(C3CCCCC3)C[C@H]2C1` was 1.2%.
With `O=C(CC1CCCCC1)N1CCOCC1CO` (configuration not stated), the cytotoxicity at 10 µM was -0.779%.
Take `CC(C)c1nnc(C2CCN(CC(=O)Nc3cccnc3)CC2)o1`: the cytotoxicity at 10 µM was -5.92%.
`O=C(Nc1cnn(C2CCOCC2)c1)c1ccc2c(c1)OCO2`: the cytotoxicity at 10 µM was 3.07%.
The value for `COCc1nn(CC2CC2)c2c1CN(C(=O)c1ccno1)CC2` was 10.4%; that for `O=C(c1ccncc1)N1CCc2onc(CN3CCCC3)c2C1` was -3.7%.
Consider `Cc1cccc(N2CC[C@@H]3[C@@H](CO[C@H]3CNS(C)(=O)=O)C2)n1`, for which the cytotoxicity at 10 µM was 3.62%.
In the case of `c1ccc(-c2ncc3c(n2)C2(CCN(c4ncccn4)C2)COC3)cc1` (configuration not stated), the cytotoxicity at 10 µM was 1.36%.
The result for `Cn1cc(C2CC3(CCN(C(=O)c4cccs4)CC3)NC2=O)cn1` (configuration not stated) reads 1.27%; that for `CO[C@H]1CN(C(=O)c2ccc(C)o2)[C@@H]2CCCO[C@H]12`, -153%; that for `CNc1oc(-c2cc(S(=O)(=O)N3CCCC3)c(C)o2)nc1C#N`, 5.08%.
Turning to `COc1cccc(C2CC(=O)Nc3c2cnn3C(C)(C)C)c1` (configuration not stated), the cytotoxicity at 10 µM was -8.54%.
Take `COCCN1C(=O)CCC12CCN(C(=O)NC(C)C)CC2`: the cytotoxicity at 10 µM turned out to be 4.45%.
Consider `O=C(c1ccc[nH]1)N1C[C@H](OCc2cccnc2)[C@H]2COC[C@H]21`, for which the cytotoxicity at 10 µM is -10.4%.
The result for `CCS(=O)(=O)Nc1ccn(Cc2c(F)cccc2Cl)n1` reads 7.77%; that for `COc1cc(CC2CC(c3ccc4c(c3)OCO4)=NO2)cc2c1OCO2` (configuration not stated), 0.69%; that for `c1ccc(Oc2nccnc2C2CCN(C3CCOCC3)CC2)cc1`, 4.38%.
The value for `Cc1nccc(C2CCCN(C(=O)c3cncnc3)C2)n1` (configuration not stated) was 4.1%.
For `CCOC(=O)c1n[nH]cc1-c1cncn1CCn1nc(C)c(Cl)c1C`, the cytotoxicity at 10 µM is -15.1%.
For `NC(=O)CN1CCCC(c2nccnc2Oc2cccc(F)c2)C1` (configuration not stated), the cytotoxicity at 10 µM was -17.1%.
The value for `Cc1cccc(CC(=O)NC2CCN(C(=O)NC(C)(C)C)CC2)c1` was -10.4%.
The result for `Cn1ccnc1CN1CCCN(C(=O)C2(C#N)CCCCC2)CC1` reads -2.84%; that for `Cc1ccn(Cc2nc(C(C)OCC(C)C)no2)c(=O)c1` (configuration not stated), 5.56%; that for `CCC(CNS(=O)(=O)c1cccc(C(=O)OC)c1)N1CCCC1` (configuration not stated), -8.93%.
The value for `CCOCCC(=O)Nc1cccc(Cl)c1C(N)=O` was -8.59%; that for `CCc1cnc(C(C)NC(=O)N2CCCN(CC(F)F)CC2)s1` (configuration not stated) was -0.423%.
In the case of `CCn1cc(C(=O)NCC(C)(CC)N2CCOCC2)c2ccccc21` (configuration not stated), the cytotoxicity at 10 µM amounted to 6.13%.
The result for `CC(NC(=O)Nc1cccnc1N1CCOCC1)c1ccccc1` (configuration not stated) reads 2.83%.
With `Cc1ccc(CNC(=O)NC2CCC(O)CC2)c(N2CCCC2)c1` (configuration not stated), the cytotoxicity at 10 µM was -16.4%.
Regarding `O=C(NCc1ccnc(OCC2CC2)c1)C1Cc2ccccc2O1` (configuration not stated), the cytotoxicity at 10 µM was -0.483%.
The result for `CN1CCN(C(=O)c2cccn2C)c2ccccc2C1` reads 7.28%.
The value for `Cc1cc(F)cc2c(N3CCS(=O)(=O)CC3)c(C#N)cnc12` was -16.7%; that for `CCc1nsc(N2CCN(C(=O)COc3ccccc3)CC2)n1` was -3.49%.
Consider `Cc1cccc(-c2noc(CN3CCC(c4ccn[nH]4)CC3)n2)c1`, for which the cytotoxicity at 10 µM came to 4.13%.
In the case of `CCNC(=O)C1CCN(Cn2nc(-c3ccccc3)oc2=O)CC1`, the cytotoxicity at 10 µM was determined as 11.5%.
Turning to `CC(C)NC(=O)c1nnn(-c2ccc(F)cc2)c1C1CC1`, the cytotoxicity at 10 µM came out at 12.1%.
The result for `OC1CCN(c2ccc(CNc3nc4ccccc4o3)cc2F)CC1` reads 0.833%; that for `CC(C)n1cc2cc(NC(=O)Cn3cnnn3)ccc2n1`, -138%.
The value for `Cc1cc(NC(C)C(=O)NCc2ccccc2)nc(-c2ccncc2)n1` (configuration not stated) was 0.563%.
In the case of `CS(=O)(=O)CCCOc1cccc(-n2cccn2)c1`, the cytotoxicity at 10 µM was -9.22%.
The value for `C1CCN(CCOC2CCNCC2)C1` was 6.59%; that for `O=C(NCC1(c2cccc(F)c2)CC1)N1CCC2(CCOC2)C1` (configuration not stated) was 2.82%.
Take `CN(Cc1cccs1)c1cc(N2CCCC2CO)ncn1` (configuration not stated): the cytotoxicity at 10 µM turned out to be 1.26%.
For `CS(=O)(=O)c1cccc(S(=O)(=O)NC(=O)CCC2CCCCC2)c1`, the cytotoxicity at 10 µM was found to be 0.848%.
On to `CCCSCC(=O)Nc1ncn(CC(=O)N2CCCCCC2)n1`, for which the cytotoxicity at 10 µM is -3.91%.
For the compound `Cc1cc(N2CCCC(OC(=O)CCc3cnn(C)c3)C2)nc(C)n1` (configuration not stated), the cytotoxicity at 10 µM is 0.127%.
As to `CCOCCCC(=O)NCCC(=O)N1CCN(c2ccccn2)CC1`, the cytotoxicity at 10 µM is -4.76%.
The value for `CC1CN(C)c2ccccc2CN1C(=O)CSc1ccncc1` (configuration not stated) was -12.6%.
Consider `CN(C)C1CCN(C(=O)c2n[nH]c3c2CCN(CC2CCC2)C3)CC1`, for which the cytotoxicity at 10 µM is 3.48%.
The result for `CCn1cc2c(n1)C(COC)CN(C(=O)CCOc1ccccc1)C2` (configuration not stated) reads 0.234%; that for `CCC[C@H]1CN(CCCO)C[C@@H]1NC(=O)Cn1cc(C)cn1`, 1.39%; that for `Cc1nc[nH]c1C(=O)N1CCC2(CC1)CN(CCN(C)C)C(=O)O2`, 4.54%.
Consider `Cc1ccccc1NC(=O)CNC(C)COc1ccccc1` (configuration not stated), for which the cytotoxicity at 10 µM was -0.264%.
The result for `CN(CC1CCCCO1)c1nc2c(cc1C(N)=O)CCC2` (configuration not stated) reads -5.64%.
The result for `O=C1NCCN1CCNc1cc(-c2ccccc2)nc2ccnn12` reads -10.7%; that for `NS(=O)(=O)CCCC(=O)N1CCC2(CC1)c1ccccc1CC2O` (configuration not stated), 4.71%; that for `O=C(CCc1cc2n(n1)CCCNC2)N1CCC(N2CCOC2=O)CC1`, 6.05%.
In the case of `Nc1ncc(C(=O)N2CCC3(CCCO3)CC2)c(-c2ccccc2)n1`, the cytotoxicity at 10 µM was -156%.
The value for `O=C(NCC1=CCCCC1)C(c1cccnc1)N1CCCC1` (configuration not stated) was -3.78%; that for `CC(=O)N[C@@H](C)C(=O)NCc1cccnc1Oc1ccccc1F` was -3.53%.
In the case of `c1ccc(-c2noc(CCNC3CCOC4(CCOCC4)C3)n2)nc1` (configuration not stated), the cytotoxicity at 10 µM was -6.5%.
With `CC(C)N1CC(c2ncc(-c3ccc4c(c3)OCCO4)[nH]2)CC1=O` (configuration not stated), the cytotoxicity at 10 µM amounted to 0.166%.
The value for `Cc1nc2ccccc2n1Cc1cc(C(=O)N(C)C2CCOC2)n[nH]1` (configuration not stated) was 4.91%.
The value for `CCc1cnc(C)nc1NCCc1nc(N)cc(O)n1` was -0.264%.
The result for `Cc1nc(CNC(=O)CC2C(=O)NCCN2CCC(C)C)n[nH]1` (configuration not stated) reads -4.44%.
For `Cc1nc(NCCC23CCCN2CCC3)cc(C2CCNCC2)n1`, the cytotoxicity at 10 µM amounted to 8.37%.
Consider `CCN1CC(C(=O)N2CCC(Oc3ccccc3C)CC2)CC1=O` (configuration not stated), for which the cytotoxicity at 10 µM was -12.1%.
With `Cc1ccc(NC2CCN(C(=O)c3ccncc3)CC2)nn1`, the cytotoxicity at 10 µM stood at 8.85%.
The result for `CC(Cn1cccn1)NC(=O)Nc1nncs1` (configuration not stated) reads -1.86%; that for `Cc1nn(C)c(C)c1C1CCCN1C(=O)CCNS(C)(=O)=O` (configuration not stated), -26%.
The result for `CC(=O)N1CCCN(C(=O)NCc2cccnc2OC(C)C)CC1` reads -5.5%.
On to `Clc1ccc(-c2nnc(CNCCn3cccn3)o2)c(Cl)c1`, for which the cytotoxicity at 10 µM is -4.86%.
Turning to `CCOc1ccc(C#N)cc1NCC(=O)OC`, the cytotoxicity at 10 µM is -19.2%.
As for `Cc1nc(C)n(CC2CCCN2CCC(=O)NC2CCCC2)n1` (configuration not stated), the cytotoxicity at 10 µM was -10.4%.
Regarding `c1ccc(-c2nc(CN3CCn4c(nnc4C4CC4)C3)co2)cc1`, the cytotoxicity at 10 µM is -2.18%.
With `COc1c(C2CCCN2Cc2noc(C)n2)c(C)nn1C` (configuration not stated), the cytotoxicity at 10 µM was -12.5%.
Take `CCN(CCC1CCN(C(=O)NCc2nncn2CC)CC1)CC1CC1`: the cytotoxicity at 10 µM was -2.75%.
Turning to `Cc1ccc(C(=O)Nc2ccc(S(=O)(=O)/N=C3\CCCN3C)cc2)s1`, the cytotoxicity at 10 µM was found to be 0.174%.
The result for `CCOc1ncccc1C(=O)NC1CCCN(c2ncccn2)C1` (configuration not stated) reads -23.5%; that for `CN(Cc1cccc(C(N)=O)c1)CC1CCCN1c1cccnn1` (configuration not stated), -9.75%; that for `CN1CC(C(=O)NCc2cccnc2-n2cccn2)CC1=O` (configuration not stated), -6.18%.
Consider `CCn1cnnc1C1CCN(C(=O)COc2ccc(Cl)cc2)CC1`, for which the cytotoxicity at 10 µM was -3.39%.
For `CC(C)c1cc(NC(=O)c2ccc(NC3CC3)nc2)[nH]n1`, the cytotoxicity at 10 µM was -8.9%.
The value for `CNC(=O)[C@@H](c1ccccc1OC)N1CCC[C@H]1C(=O)N1CCC1` was 1.44%; that for `CC(C)(C)NC[C@@H]1CCC[C@@H]2CN(Cc3csnn3)C[C@@H]21` was -134%; that for `CN(C)CCN1C(=O)CCC12CCCN(C(=O)c1cccnc1)CC2` (configuration not stated) was -6.78%.
The value for `CNC(=O)c1cc2c(nc1NCC(C)C)CCN(c1ccncn1)CC2` was 7.95%; that for `CCC(=O)N1CCC2(CC1)C(=O)N(Cc1cccnc1)CCN2C` was 2.17%; that for `CCN(C)c1ncnc2c1CCN(Cc1nccs1)CC2` was -2.46%.
The result for `CN1CCN(C[C@@H]2OC[C@H]3CN(CCc4ccccc4)CC[C@H]32)CC1` reads 8.84%; that for `O=c1ccc2c([nH]1)CCC(NCc1ccc3c(c1)OCO3)C2` (configuration not stated), 6.69%; that for `O=C(CSc1ccccn1)N1C[C@@H]2CC[C@H]1CN(Cc1cscn1)C2`, 1.93%.
